Activity calls are given as the source filed them. The calls are words filed in the database; no cut-off is given here.
Columns and labels:
[1] = biological target: Delta-aminolevulinic acid dehydratase (Pseudomonas aeruginosa (strain ATCC 15692 / PAO1 / 1C / PRS 101 / LMG12228)) (UniProt Q59643); assay: Inhibition of Pseudomonas aeruginosa PAO1 recombinant PBGS using 0.2 mM 5-ALA as substrate at 50 to 200 uM at pH 7.5 in presence of KCl by buffer scan assay
[2] = biological target: Delta-aminolevulinic acid dehydratase (Yersinia enterocolitica W22703) (UniProt F4MUJ9); assay: Stimulation of Yersinia enterocolitica recombinant PBGS expressed in Escherichia coli using 5-ALA as substrate relative to control
Sequence of Delta-aminolevulinic acid dehydratase (Yersinia enterocolitica W22703) (F4MUJ9 as listed by the source): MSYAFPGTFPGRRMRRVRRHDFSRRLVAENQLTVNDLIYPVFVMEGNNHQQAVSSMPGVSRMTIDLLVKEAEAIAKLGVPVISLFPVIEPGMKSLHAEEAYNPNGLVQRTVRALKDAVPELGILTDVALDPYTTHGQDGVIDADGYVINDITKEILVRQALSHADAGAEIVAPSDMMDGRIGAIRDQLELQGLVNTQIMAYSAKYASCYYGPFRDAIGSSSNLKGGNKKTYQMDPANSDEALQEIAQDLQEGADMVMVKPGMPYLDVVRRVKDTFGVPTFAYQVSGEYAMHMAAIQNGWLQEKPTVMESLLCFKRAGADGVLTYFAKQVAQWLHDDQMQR
Procedure, shortened: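 Y. enterocolitica PBGS, expressed in E. coli from pET3, at 150 nM subunit in 100 mM BTP-HCl pH 8.0 with 1 mM MgCl2, 5 mM DTT, 100 mM KCl and 0.2 mM 5-ALA, 10 min at 36 °C. Porphobilinogen read with Ehrlich's reagent. Activity normalized to 6.7% DMSO control as 100%. EC50 from variable-slope agonist fit.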

[3] = biological target: Delta-aminolevulinic acid dehydratase (Pseudomonas aeruginosa (strain ATCC 15692 / PAO1 / 1C / PRS 101 / LMG12228)) (UniProt Q59643); assay: Stimulation of Pseudomonas aeruginosa PAO1 recombinant PBGS using 5 mM 5-ALA as substrate assessed as increase in Vmax at 10 to 10000 uM at pH 8 by buffer scan assay in presence of MgCl2
Procedure, shortened: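 Mg2+ or substrate response curves recorded with and without wALADin1; VMAX, KM and Mg2+ affinity derived from the fits.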

[4] = biological target: Delta-aminolevulinic acid dehydratase (Yersinia enterocolitica W22703) (UniProt F4MUJ9); assay: Inhibition of Yersinia enterocolitica recombinant PBGS expressed in Escherichia coli using 5-ALA as substrate at 50 to 200 uM at pH 7 to 8.5 by buffer scan assay in presence of KCl
[5] = biological target: T1, Delta-aminolevulinic acid dehydratase (Wolbachia sp. subsp. Brugia malayi (strain TRS)) (UniProt Q5GSR3); settings: 25 to 2500 uM
T1 sequence (whole entry): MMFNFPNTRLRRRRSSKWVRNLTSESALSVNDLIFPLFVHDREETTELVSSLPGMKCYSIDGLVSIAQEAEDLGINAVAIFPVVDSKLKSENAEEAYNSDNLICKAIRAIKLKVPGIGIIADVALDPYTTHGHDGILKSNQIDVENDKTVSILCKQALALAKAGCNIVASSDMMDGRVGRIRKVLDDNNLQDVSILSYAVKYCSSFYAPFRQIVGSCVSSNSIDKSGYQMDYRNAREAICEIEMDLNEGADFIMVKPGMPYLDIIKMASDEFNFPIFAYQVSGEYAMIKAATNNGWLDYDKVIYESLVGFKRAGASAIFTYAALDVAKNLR

[6] = biological target: Delta-aminolevulinic acid dehydratase (Pseudomonas aeruginosa (strain ATCC 15692 / PAO1 / 1C / PRS 101 / LMG12228)) (UniProt Q59643); assay: Binding affinity to Pseudomonas aeruginosa PAO1 recombinant PBGS at 100 to 500 uM by thermal shift assay
[7] = biological target: T2, Delta-aminolevulinic acid dehydratase (Escherichia coli (strain K12)) (UniProt P0ACB2); assay: Inhibition of Escherichia coli recombinant PBGS using 5-ALA as substrate at 50 to 200 uM at pH 7 to 8.5 by buffer scan assay
T2 sequence (whole entry): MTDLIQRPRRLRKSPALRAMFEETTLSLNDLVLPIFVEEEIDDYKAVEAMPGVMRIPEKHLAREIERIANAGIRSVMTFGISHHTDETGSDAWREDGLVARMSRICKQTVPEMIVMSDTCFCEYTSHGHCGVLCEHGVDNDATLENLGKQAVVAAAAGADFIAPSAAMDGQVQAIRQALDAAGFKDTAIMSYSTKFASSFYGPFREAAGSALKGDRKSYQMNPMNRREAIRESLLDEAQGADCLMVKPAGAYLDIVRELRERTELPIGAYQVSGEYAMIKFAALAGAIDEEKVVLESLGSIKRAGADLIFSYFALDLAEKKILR

[8] = biological target: Delta-aminolevulinic acid dehydratase (Pseudomonas aeruginosa (strain ATCC 15692 / PAO1 / 1C / PRS 101 / LMG12228)) (UniProt Q59643); assay: Stimulation of Pseudomonas aeruginosa PAO1 recombinant PBGS assessed as stabilization of dimeric form at 8 to 2000 uM by nondenaturing PAGE analysis in presence of Mg2+ and K+
Procedure, shortened: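 PaPBGS (3 μg) preincubated 20 min at 37 °C in assay buffer with 1 mM Mg2+, 100 mM K+ and wALADin1, no 5-ALA. Run on 7.5% nondenaturing PAGE at 4 °C for 15–20 h. Coomassie for oligomer state; in-gel activity with 500 μM 5-ALA stained with Ehrlich's reagent.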

[9] = biological target: T2, Delta-aminolevulinic acid dehydratase (Escherichia coli (strain K12)); assay: Stimulation of Escherichia coli recombinant PBGS assessed as reduction in Mg2+-induced conversion of dimer to octamer at 8 to 2000 uM by nondenaturing PAGE analysis
Procedure, shortened: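 EcPBGS (3 μg) preincubated 20 min at 37 °C in BTP pH 8.1 buffer with varied Mg2+, Zn2+ and wALADin1. Run on 7.5% nondenaturing PAGE; Coomassie stain plus in-gel activity with 500 μM 5-ALA and Ehrlich's reagent.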

Toxoplasma gondii = assay: Stimulation of Toxoplasma gondii recombinant PBGS using 5-ALA as substrate relative to control
Procedure, shortened: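 Recombinant T. gondii PBGS (hemB in pET-21b, expressed in BL21 E. coli) at 250 nM subunit in 100 mM Tris-HCl pH 8.0, 1 mM MgCl2, 5 mM DTT, with 200 μM 5-ALA, 20 min at 36 °C. Porphobilinogen was read with Ehrlich's reagent, and turnover was kept at or below 30%.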

[10] = biological target: Delta-aminolevulinic acid dehydratase (Pseudomonas aeruginosa (strain ATCC 15692 / PAO1 / 1C / PRS 101 / LMG12228), UniProt Q59643); assay: Stimulation of Pseudomonas aeruginosa PAO1 recombinant PBGS using 5-ALA as substrate
Sequence of Delta-aminolevulinic acid dehydratase (Q59643 whole entry): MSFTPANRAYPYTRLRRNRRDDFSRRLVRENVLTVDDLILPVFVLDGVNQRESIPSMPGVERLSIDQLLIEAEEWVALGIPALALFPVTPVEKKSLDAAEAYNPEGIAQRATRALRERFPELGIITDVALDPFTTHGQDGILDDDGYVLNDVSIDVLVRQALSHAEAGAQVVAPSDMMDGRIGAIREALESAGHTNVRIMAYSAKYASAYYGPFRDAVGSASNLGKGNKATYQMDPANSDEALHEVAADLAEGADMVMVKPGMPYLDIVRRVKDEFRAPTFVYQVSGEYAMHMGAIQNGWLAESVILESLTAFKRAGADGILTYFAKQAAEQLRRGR
Procedure, shortened: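 His-tagged PaPBGS at 150 nM subunit in 100 mM Tris-HCl pH 8.0 with 1 mM MgCl2, 100 mM KCl and 0.2 mM 5-ALA, 10 min at 36 °C, with turnover at most 30%. Porphobilinogen read with Ehrlich's reagent. Activity normalized to 6.7% DMSO control as 100%. EC50 from variable-slope agonist fit.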

Sequence of Delta-aminolevulinic acid dehydratase (Pseudomonas aeruginosa (strain ATCC 15692 / PAO1 / 1C / PRS 101 / LMG12228)) (Q59643 whole entry): as above

For `O=C(O)c1ccc2c(c1)nc(CCNC(=O)c1cccs1)n2Cc1cccc(C(F)(F)F)c1`, the inhibition [1] was “Active”, the Smax [2] was 152% and the Activity [3] was “Active”. The inhibition [4] was “Active”, the inhibition [5] was “inactive” and the Activity [6] was “Active”. The inhibition [7] was “Active”, the Activity [8] was “inactive” and the Activity [9] was “Active”. For the same compound, the Smax (Toxoplasma gondii) was 128% and the EC50 [10] was 69 µM.

From ChEMBL document CHEMBL3286371, “wALADin benzimidazoles differentially modulate the function of porphobilinogen synthase orthologs” (J Med Chem, 2014)
